Results published in ChEMBL document CHEMBL1221204, “Spliceostatin A targets SF3b and inhibits both splicing and nuclear retention of pre-mRNA” (Nat Chem Biol, 2007).
Activity calls are given as the source filed them. The rule behind the calls is not given here.

What was measured:
HeLa [1] = assay: Induction of beta-actin expression in human HeLa cells at 100 ng/ml after 14 hrs by Western blotting; format: functional, cell-based
HeLa [2] = assay: Induction of beta-tubulin expression in human HeLa cells at 100 ng/ml after 14 hrs by Western blotting; format: functional, cell-based
[3] = Half life of the compound in culture medium by HPLC analysis; format: physicochemical
[4] = target: T1, Splicing factor 3B subunit 3 (Homo sapiens) (UniProt Q15393); assay: Binding affinity to SAP130 assessed as inhibition of radio labeled beta-globin pre-mRNA splicing after 1 hr by autoradiography
T1 sequence (whole entry): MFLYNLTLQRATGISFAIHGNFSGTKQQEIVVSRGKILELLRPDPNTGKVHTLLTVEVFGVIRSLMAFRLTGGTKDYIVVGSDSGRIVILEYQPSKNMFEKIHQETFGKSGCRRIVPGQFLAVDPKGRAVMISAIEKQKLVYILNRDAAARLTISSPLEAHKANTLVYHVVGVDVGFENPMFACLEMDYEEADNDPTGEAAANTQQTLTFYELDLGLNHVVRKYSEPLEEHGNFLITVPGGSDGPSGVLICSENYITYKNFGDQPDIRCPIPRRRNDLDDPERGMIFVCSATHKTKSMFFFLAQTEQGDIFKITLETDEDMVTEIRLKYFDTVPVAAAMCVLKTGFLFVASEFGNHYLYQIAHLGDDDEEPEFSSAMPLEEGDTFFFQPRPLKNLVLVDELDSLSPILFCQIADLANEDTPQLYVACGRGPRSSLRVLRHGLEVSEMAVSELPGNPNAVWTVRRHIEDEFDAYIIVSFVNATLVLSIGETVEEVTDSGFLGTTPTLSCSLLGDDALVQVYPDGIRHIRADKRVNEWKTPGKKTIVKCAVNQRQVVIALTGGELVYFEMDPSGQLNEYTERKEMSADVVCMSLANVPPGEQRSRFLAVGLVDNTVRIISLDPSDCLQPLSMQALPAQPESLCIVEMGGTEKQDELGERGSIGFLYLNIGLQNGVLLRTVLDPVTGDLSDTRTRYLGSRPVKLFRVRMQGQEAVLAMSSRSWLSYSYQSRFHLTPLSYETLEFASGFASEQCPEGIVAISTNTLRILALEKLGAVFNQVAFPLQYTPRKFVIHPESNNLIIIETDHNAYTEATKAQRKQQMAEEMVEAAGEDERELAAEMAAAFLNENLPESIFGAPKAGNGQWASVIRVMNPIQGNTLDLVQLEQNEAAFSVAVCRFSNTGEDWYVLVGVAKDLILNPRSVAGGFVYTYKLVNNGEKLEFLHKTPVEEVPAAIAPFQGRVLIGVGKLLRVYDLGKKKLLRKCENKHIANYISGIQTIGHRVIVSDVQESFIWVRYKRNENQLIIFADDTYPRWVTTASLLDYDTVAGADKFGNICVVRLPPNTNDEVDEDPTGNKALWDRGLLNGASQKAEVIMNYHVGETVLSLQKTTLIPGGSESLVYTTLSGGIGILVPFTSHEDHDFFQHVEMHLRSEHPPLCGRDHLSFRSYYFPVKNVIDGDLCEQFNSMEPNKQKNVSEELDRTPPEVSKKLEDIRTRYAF
Outline: (§1)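 32P-labelled, m7G-capped in vitro-transcribed pre-mRNA substrate; beta-globin (exon 1 177 nt, intron 130 nt, exon 2 148 nt) or IgM (exon C3 154 nt, intron 107 nt, exon C4 119 nt). HeLa nuclear extract preincubated with SSA (19, 58, 95, 190 nM) or methanol for 1 h at 4 °C. Splicing then run 90 min at 30 °C in 20 µl. RNA resolved on denaturing urea-PAGE; autoradiography.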

[5] = target: T1, Splicing factor 3B subunit 3 (Homo sapiens); assay: Binding affinity to SAP130 assessed as inhibition of radio labeled IgM pre-mRNA splicing after 1 hr by autoradiography; outline: as §1
[6] = target: T1, Splicing factor 3B subunit 3 (Homo sapiens); assay: Binding affinity to SAP130 in human HeLa cells assessed as inhibition of FLAG-tagged beta globin splicing at 100 ng/ml after 12 hrs by RT-PCR analysis; format: cell-based
[7] = target: T1, Splicing factor 3B subunit 3 (Homo sapiens); assay: Binding affinity to SAP130 in human HeLa cells assessed as inhibition of p27 mRNA splicing at 100 ng/ml after 6 hrs by RT-PCR analysis; format: cell-based
Outline: (§2)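 HeLa cells treated 6 h with 100 ng ml-1 SSA or methanol. Total RNA isolated with TRIzol and reverse transcribed with M-MLV reverse transcriptase. PCR primers designed to detect intron-containing transcripts.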

[8] = target: T1, Splicing factor 3B subunit 3 (Homo sapiens); assay: Binding affinity to SAP130 in human HeLa cells assessed as inhibition of beta-tubulin mRNA splicing at 100 ng/ml after 6 hrs by RT-PCR analysis; format: cell-based; outline: as §2
[9] = target: T1, Splicing factor 3B subunit 3 (Homo sapiens); assay: Binding affinity to SAP130 in human HeLa cells assessed as inhibition of beta-actin mRNA splicing at 100 ng/ml after 6 hrs by RT-PCR analysis; format: cell-based; outline: as §2
[10] = target: T1, Splicing factor 3B subunit 3 (Homo sapiens); assay: Binding affinity to SAP130 in human HeLa cells assessed as inhibition of p27 pre-mRNA splicing between exon 1 and exon 2 at […] after 12 hrs by RT-PCR analysis; format: cell-based
[11] = target: T1, Splicing factor 3B subunit 3 (Homo sapiens); assay: Binding affinity to SAP130 in human HeLa cells assessed as inhibition of p27 pre-mRNA splicing between exon 1 and intron 2 at […] after 12 hrs by RT-PCR analysis; format: cell-based
[12] = target: T1, Splicing factor 3B subunit 3 (Homo sapiens); assay: Binding affinity to SAP130 in human HeLa cells assessed as inhibition of IkappaBalpha pre-mRNA splicing between exon 1 and exon 4 at […] after 12 hrs by RT-PCR analysis; format: cell-based
HeLa [13] = assay: Induction of subcellular localization of poly(A) RNA in human HeLa cells at 100 ng/ml after 3 hrs using digoxigenin-labeled oligo-Dt probe; format: functional, cell-based
Outline: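 HeLa cells treated with SSA (100 ng ml-1, 3 h) or MeOH. Fixed in 3% formaldehyde 15 min; permeabilized with 0.5% Triton X-100 on ice. Hybridized at 42 °C with 3'-digoxigenin oligo-dT in 2× SSC, 20% formamide, 1 mg ml-1 tRNA, 10% dextran sulfate. Washed; detected with anti-digoxigenin then FITC anti-mouse IgG.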

HeLa [14] = assay: Induction of subcellular localization of SC35 in human HeLa cells at 100 ng/ml after 3 hrs; format: functional, cell-based
Outline: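 HeLa cells treated with SSA (100 ng ml-1, 3 h) or MeOH. Fixed in 3% formaldehyde, permeabilized with 1% Triton X-100, blocked with 5% FBS-PBS. Stained with anti-SC35 and an Alexa 488 anti-mouse secondary; fluorescence microscopy at 100×.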

HEK-293T [15] = assay: Induction of intron translation of HA-tagged truncated p27 gene in HEK293T cells at 100 ng/ml for 14 hrs; format: functional, cell-based; details: Homo sapiens
Outline: (§3)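 HEK 293T cells transfected (Lipofectamine 2000) with the p27-int-HA reporter. Correct splicing yields p27-Myc; translated intron yields p27*-HA. Cells treated with or without SSA at 100 ng ml-1 for 14 h. Myc- and HA-tagged products detected by western blotting.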

HEK-293T [16] = assay: Induction of intron translation of Myc-tagged p27 gene in HEK293T cells at 100 ng/ml for 14 hrs by Western blotting; format: functional, cell-based; details: Homo sapiens; outline: as §3
HeLa [17] = assay: Induction of truncated p27 expression in SAP155-targeting siRNA-transfected human HeLa cells; format: functional, cell-based
Outline: (§4)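 HeLa cells transfected with siRNA against SAP155, SAP145 or SAP130 using DharmaFECT 1. Knockdown and the truncated p27* form detected by western blotting of cell extracts.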

HeLa [18] = assay: Induction of truncated p27 expression in SAP145-targeting siRNA-transfected human HeLa cells; format: functional, cell-based; outline: as §4
HeLa [19] = assay: Induction of truncated p27 expression in SAP130-targeting siRNA-transfected human HeLa cells; format: functional, cell-based; outline: as §4
HeLa [20] = assay: Induction of subcellular localization of SAP155 in SAP155-targeting siRNA-transfected human HeLa cells after 3 days; format: functional, cell-based
HeLa [21] = assay: Induction of subcellular localization of SAP145 in SAP145-targeting siRNA-transfected human HeLa cells after 3 days; format: functional, cell-based
[22] = target: Cyclin-dependent kinase 2 (Homo sapiens) (UniProt P24941); assay: Induction of CDK2 in HEK293T cells transfected with FLAG-tagged truncated p27 at 190 nM by Western blot analysis; format: cell-based; details: HEK-293T
Outline: (§5)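 HEK 293T cells were transfected with pcDNA3.1, FLAG-p27 or FLAG-p27*, or were treated with MeOH, FR901464 (20, 200 nM) or SSA (190 nM). CDK2 was immunoprecipitated and its kinase activity read by autoradiography with histone H1 and (gamma-32P)ATP. Associated proteins were detected by western blotting.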

[23] = target: Cyclin-dependent kinase 2 (Homo sapiens) (UniProt P24941); assay: Induction of CDK2 in HEK293T cells transfected with FLAG-tagged p27 at 190 nM by Western blot analysis; format: cell-based; details: HEK-293T; outline: as §5
[24] = tested on: SF3B1/SF3B2/SF3B3 (Homo sapiens); assay: Displacement of Ac-SSA from SF3b SAP155/SAP145/SAP130 complex in human HeLa cells by competition binding assay
HeLa [25] = assay: Induction of p16 expression in human HeLa cells at 1 uM after 24 hrs by Western blotting; format: functional, cell-based
Outline: (§6)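 HeLa S3 cells were grown in DMEM with 10% heat-inactivated FBS and treated for 24 h. Cells were sonicated in ice-cold pH 7.5 HEPES IP buffer with protease inhibitors. Extracts were separated by SDS-PAGE, blotted to PVDF and probed with anti-p16, anti-p21 and anti-p27 antibodies, with chemiluminescent detection.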

HeLa [26] = assay: Induction of p27 expression in human HeLa cells at 1 uM after 24 hrs by Western blotting; format: functional, cell-based; outline: as §6
HeLa [27] = assay: Induction of p21 expression in human HeLa cells at 1 uM after 24 hrs by Western blotting; format: functional, cell-based; outline: as §6

Structure (SMILES): CO[C@]1(C)C[C@@]2(CO2)[C@H](O)[C@@H](/C=C/C(C)=C/C[C@@H]2O[C@H](C)[C@H](NC(=O)/C=C\[C@H](C)OC(C)=O)C[C@@H]2C)O1
- Activity (HeLa [1]): Active
- Activity (HeLa [2]): Active
- half-life [3]: 6 min
- Activity [4]: Dose-dependent effect
- inhibition [5]: Active
- Activity [6]: Active
- inhibition [7]: Active
- inhibition [8]: Active
- inhibition [9]: Active
- Activity [10]: Active
- Activity [11]: Active
- Activity [12]: Active
- Activity (HeLa [13]): Active
- Activity (HeLa [14]): Active
- Activity (HEK-293T [15]): Active
- Activity (HEK-293T [16]): Active
- Activity (HeLa [17]): Active
- Activity (HeLa [18]): Active
- Activity (HeLa [19]): Active
- Activity (HeLa [20]): Active
- Activity (HeLa [21]): Active
- Activity [22]: inactive
- Activity [23]: inactive
- Activity [24]: Active

Structure (SMILES): CC(/C=C/C(=O)NO)=C\[C@@H](C)C(=O)c1ccc(N(C)C)cc1
- Activity (HeLa [25]): Active
- Activity (HeLa [26]): Active
- Activity (HeLa [27]): Active
